Compounds with a hit are over-represented: about 2.3% of the library has one in this group of screens.
MEKK3 PB1 HTS = MEKK3-MEK5 PB1 interaction, increase or decrease; Q99759; bead-based flow cytometry, Alexa488-MEK5 binding to MEKK3; actives lie on both sides; 0 = blocked by unlabeled MEK5, 100 = vehicle; binding response (% of control), % at 10 µM; 290,000 tested, 1.4% active; AID 1529;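 active = binding response more than 3 SD above or below the average of its plate-row segment, actives on both sides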;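 note: Alexa488 bead fluorescence after subtracting the streptavidin-only scavenger bead signal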
MEKK2 WT-MEK5 = raises or lowers MEK5 binding to wildtype human MEKK2 PB1 domain | 290,000 tested, 1.1% active | Q9Y2U5 | bead flow cytometry, Alexa488-MEK5 binding to MEKK2 WT; actives lie on both sides | binding response (% of control), % at 10 µM; in the data active = binding response below about 67% or above about 130%
ABCB1 block = blocks JC-1 efflux by human ABCB1 transporter; AID 1326; inhibition, % at 6.6 µM; CCRF-Adr cells, flow cytometry; 190,000 tested, 0.067% active; P08183; in the data active = inhibition above about 40%;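 note: 0% = vehicle and 100% = reference inhibitor; higher value means more JC-1 retained so stronger ABCB1 efflux block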
Target sequence (P08183 whole entry, looked up): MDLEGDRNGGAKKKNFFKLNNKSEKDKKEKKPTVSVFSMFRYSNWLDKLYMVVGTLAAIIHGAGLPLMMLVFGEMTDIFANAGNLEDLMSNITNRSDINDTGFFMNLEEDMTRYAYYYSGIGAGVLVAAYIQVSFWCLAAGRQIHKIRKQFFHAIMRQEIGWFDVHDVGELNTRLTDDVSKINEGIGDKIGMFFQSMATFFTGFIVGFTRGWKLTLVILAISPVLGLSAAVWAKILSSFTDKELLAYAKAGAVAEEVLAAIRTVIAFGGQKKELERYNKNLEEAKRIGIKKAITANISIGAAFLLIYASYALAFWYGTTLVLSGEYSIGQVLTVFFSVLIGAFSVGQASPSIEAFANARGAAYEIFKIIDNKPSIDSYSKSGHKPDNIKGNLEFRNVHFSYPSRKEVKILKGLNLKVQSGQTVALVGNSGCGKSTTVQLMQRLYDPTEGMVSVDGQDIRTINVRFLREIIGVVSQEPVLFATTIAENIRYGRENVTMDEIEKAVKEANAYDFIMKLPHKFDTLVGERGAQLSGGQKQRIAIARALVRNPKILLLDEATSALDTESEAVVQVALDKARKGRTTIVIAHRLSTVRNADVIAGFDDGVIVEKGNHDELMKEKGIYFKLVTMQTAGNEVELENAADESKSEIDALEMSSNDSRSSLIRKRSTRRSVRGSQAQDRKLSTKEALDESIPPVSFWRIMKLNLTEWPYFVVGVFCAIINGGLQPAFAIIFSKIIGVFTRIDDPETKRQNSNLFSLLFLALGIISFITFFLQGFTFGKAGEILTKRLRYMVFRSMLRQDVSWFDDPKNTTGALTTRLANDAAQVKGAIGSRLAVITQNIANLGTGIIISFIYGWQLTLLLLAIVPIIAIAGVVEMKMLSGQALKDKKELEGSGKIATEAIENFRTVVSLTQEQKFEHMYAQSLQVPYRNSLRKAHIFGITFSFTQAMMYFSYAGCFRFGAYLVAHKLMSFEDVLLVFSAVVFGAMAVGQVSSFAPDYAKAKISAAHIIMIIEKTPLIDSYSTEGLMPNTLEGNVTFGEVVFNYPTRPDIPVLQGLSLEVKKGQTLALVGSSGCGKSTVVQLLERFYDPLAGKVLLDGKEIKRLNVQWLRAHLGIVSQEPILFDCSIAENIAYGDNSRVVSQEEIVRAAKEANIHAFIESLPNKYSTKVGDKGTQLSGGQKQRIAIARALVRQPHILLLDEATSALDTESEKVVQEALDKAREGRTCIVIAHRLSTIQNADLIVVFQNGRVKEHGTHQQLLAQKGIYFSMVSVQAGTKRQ
ABCG2 block = blocks JC-1 efflux by human ABCG2 transporter; IgMXP3 cells, flow cytometry; inhibition, % at 6.6 µM; 190,000 tested, 0.1% active; AID 1325;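 active = inhibition above 80%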;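 note: 0% = DMSO and 100% = nicardipine control wells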
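Test system: IgMXP3 cells (ABCG2) mixed with DDAO far-red-labelled CCRF-Adr cells (ABCB1). Reagent: JC-1 transporter substrate. Compound dosing: single test compound dose, 6.6 µM final. Times: 10 min compound exposure, 25 °C. Detection: flow cytometry of retained JC-1 fluorescence. Read-out basis: efflux inhibition in percent versus controls. Controls: nicardipine and DMSO wells.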
MEKK2 mut-MEK5 = signal of MEK5 binding to mutant human MEKK2 PB1 domain; bead flow cytometry, Alexa488-MEK5 binding to MEKK2 mutant; percent response, % at 10 µM; 290,000 tested, 0.35% active; AID 1530; in the data active = percent response above about 24%, passing the limit was not always enough
MEKK2wt confirm = raises or lowers MEK5 binding to wildtype human MEKK2, retest; shares compounds with MEKK3 PB1 HTS; bead flow cytometry, Alexa488-MEK5 binding to MEKK2 WT; actives lie on both sides; binding response (% of control), % at 10 µM; 5,900 tested, 2.4% active; in the data active = binding response below about 16% or above about 210%; inactive = in between
MEKK2mut-MEK5 = signal of MEK5 binding to mutant human MEKK2, retest; bead flow cytometry, Alexa488-MEK5 binding to MEKK2 mutant; shares compounds with MEKK3 PB1 HTS; 5,900 tested, 2% active; percent response, % at 10 µM; in the data active = percent response mostly above about 71%, no sharp cut-off; inactive = mostly below about 38%;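 note: higher means compound restores mutant binding toward wildtype level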
MEKK3-MEK5 inh = confirmation of inhibitors of MEK5 binding to human MEKK3; AID 1894; binding response (% of control), % at 10 µM; bead flow cytometry, Alexa488-MEK5 binding to MEKK3; stronger effect = lower value; 5,900 tested, 1.8% active; shares compounds with MEKK3 PB1 HTS;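 active = binding response below 72% of control, or above a set upper limit, though filed actives all read lower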;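 note: 100% = DMSO only wells and 0% = binding blocked by excess unlabeled MEK5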
* marks the source's active call; other numbers are inactive results; nt = no result shown; ! = not active in a repeat; [ ] = dose if it differs, or a comment.

SMILES	MEKK3 PB1 HTS	MEKK2 WT-MEK5	ABCB1 block	ABCG2 block	MEKK2 mut-MEK5	MEKK2wt confirm	MEKK2mut-MEK5	MEKK3-MEK5 inh
O=S(=O)(NCC1CCCO1)c1ccc(Cl)cc1 (configuration not stated)	101	111	nt	nt	6	nt	nt	nt
CC(=Nc1ccccc1)C1=C(O)CCCC1=O	136*	105	0	-3	1	97	-1	93
COc1ccc(-c2nc(CS(=O)CC(=O)N3CCN(C)CC3)c(C)o2)cc1 (configuration not stated)	98	100	nt	nt	-3	nt	nt	nt
Clc1ccc2c(c1)CCc1cccnc1C2=C1CCNCC1	103	144*!	nt	nt	3	127	15	110
COc1ccc(CN2CCN(C(=O)C3CCN(S(=O)(=O)c4cccs4)CC3)CC2)c(OC)c1OC	1.0*[inhibitor]	1.0*[inhibitor]	-2	-3	-47	103	4	102
CC1CCCN(c2nc3c(c(=O)n(C)c(=O)n3C)n2CCSc2nc3ccccc3o2)C1 (configuration not stated)	101	101	3	6	0	nt	nt	nt
O=c1[nH]ncc(N/N=C\c2ccncc2)c1Cl	136*	118	0	3	5	87	-11	88
Nc1nncn1C(=O)CCCN1C(=O)c2ccccc2C1=O	122*	121	1	11	5	107	5	101
O=C(O)CC1(CC(=O)Nc2cc(F)ccc2Cl)CCCCC1	134*	131	nt	nt	28	97	-2	99
Cc1ccccc1OCC(O)CN1CCN(CC(O)COc2ccccc2C)CC1 (configuration not stated)	99	107	3	1	6	nt	nt	nt
Cc1cc2c(cc1S(=O)(=O)CCC(=O)N(C)Cc1ccccc1)OCC(=O)N2	99	96	nt	nt	-6	nt	nt	nt
Cc1ccc(-n2nnc(-c3cccnc3)n2)cc1	78*[inhibitor]	85	nt	nt	-7	98	0	101
FC(F)(F)c1cc(-c2ccccc2)nc(NCc2cccnc2)n1	1.0*[inhibitor]	-1.0*[inhibitor]	3	28	-10	97	-7	99
CCCCc1cc(C(=O)Cc2ccccn2)c(O)cc1O	101	103	nt	nt	4	nt	nt	nt
O=[N+]([O-])c1c(Nc2ccc(O)cc2)cc(N2CCOCC2)c2nonc12	107	96	0	2	0	nt	nt	nt
COc1cc2c(C(=O)N(C)c3ccc(F)cc3)cn(C)c(=O)c2cc1OC	105	105	nt	nt	8	nt	nt	nt
COc1cccc(CNn2c(-c3cccc(C)c3)nc3ccccc3c2=O)c1	107	102	1	5	4	nt	nt	nt
Cc1nc2ccccc2nc1OCc1cccc(Cl)c1	128*	102	1	4	-1	104	5	106
COc1ccc(C(C(=O)OC(C)CN(C)C)c2ccccc2)cc1 (configuration not stated)	107	116	0	1	25*	54	-36	45*
Cn1cccc1CC(=O)NNC(=O)Nc1cccc(Cl)c1	129*	105	0	-1	-1	106	5	104
COc1cc2c(cc1Cl)/C(=C\CCN(C)C)c1ccccc1S2	102	130	2	-1	3	nt	nt	nt
CCC1=NN(S(=O)(=O)c2ccc(C)cc2)C(O)(C(F)(F)F)C1 (configuration not stated)	128*	114	0	-1	1	102	-2	105
CCCC1(c2ccccc2)NC(=O)N(CC(=O)Nc2cc(C)ccc2OC)C1=O (configuration not stated)	102	100	nt	nt	-1	nt	nt	nt
CC1=NN(c2cccc(C(=O)O)c2)C(=O)/C1=C\C=C\c1ccco1	102	97	-1	-2	-3	nt	nt	nt
Clc1ccc(SCCn2ccnc2)cc1	70*[inhibitor]	84	0	3	-12	96	4	98
SMILES	MEKK3 PB1 HTS	MEKK2 WT-MEK5	ABCB1 block	ABCG2 block	MEKK2 mut-MEK5	MEKK2wt confirm	MEKK2mut-MEK5	MEKK3-MEK5 inh
O=C(CN1CCN(S(=O)(=O)/C=C/c2ccccc2)CC1)NCC(F)(F)F	98	98	nt	nt	1	nt	nt	nt
S=c1nc(SCc2ccccc2)[nH]c2ccccc12	49*[inhibitor]	50	-1	-3	-18	115	4	102
CC(=O)Nc1cccc(C(=O)N2CCN(Cc3ccccc3)CC2)c1	-1.0*[inhibitor]	-1.0*[inhibitor]	0	26	-21	107	3	105
CNCCCN1c2ccccc2CCc2ccccc21	98	101	0	0	-2	nt	nt	nt
Cc1ccc([N+](=O)[O-])c(OCCCN2CCCCCC2)c1	99	169*	0	0	66*	130	16	104
CN(C)CCCN(C(=O)COc1ccccc1)c1nc2cc3c(cc2s1)OCO3	101	118	nt	nt	13	nt	nt	nt
Cn1c(-c2c(N)n(-c3ccccc3)c3nc4ccccc4nc23)nc2ccccc21	68*[inhibitor]	93	1	4	1	106	-2	106
Cc1cccc(C)c1NC(=O)CS(=O)CC(=O)NC1CCCc2ccccc21 (configuration not stated)	132*	128	2	5	6	99	-3	100
COCCNc1nnc(SCC(=O)Nc2cc(-c3ccccc3)nn2-c2ccccc2)s1	68*[inhibitor]	100	0	-1	-1	127	8	104
O=C(NCCCN1CCOCC1)c1cccc(S(=O)(=O)Nc2ccccc2Cl)c1	104	109	nt	nt	3	nt	nt	nt
Cc1nn2c(NCCCN(C)C)c3c(nc2c1-c1ccccc1)CCC3	107	173*	-1	52	34*	157	42	106
Clc1ccc(OCCn2ccnc2)c(Cl)c1	102	103	1	1	8	nt	nt	nt
CC(=O)Nc1ccc(NC(=O)CSc2nnc(-c3cc(C)[nH]n3)n2N)cc1	101	104	nt	nt	3	nt	nt	nt
Cc1nn(C)cc1/C=C(/C#N)C(N)=O	149*	109	0	14	1	100	-6	99
c1cc(OCCCN2CCCCC2)ccc1CN1CCCCC1	113	190*	nt	nt	33*	139	31	106
Cc1ccc(N2C(=O)C3C(C2=O)N2CCCN2C3c2ccccc2)cc1C (configuration not stated)	101	99	2	11	0	nt	nt	nt
